We go through 17 compounds from ChEMBL document CHEMBL4145578, “Protoilludane, Illudalane, and Botryane Sesquiterpenoids from the Endophytic Fungus Phomopsis sp. TJ507A” (J Nat Prod, 2018).

Chain of Beta-secretase 1 (Homo sapiens) (P56817 whole entry): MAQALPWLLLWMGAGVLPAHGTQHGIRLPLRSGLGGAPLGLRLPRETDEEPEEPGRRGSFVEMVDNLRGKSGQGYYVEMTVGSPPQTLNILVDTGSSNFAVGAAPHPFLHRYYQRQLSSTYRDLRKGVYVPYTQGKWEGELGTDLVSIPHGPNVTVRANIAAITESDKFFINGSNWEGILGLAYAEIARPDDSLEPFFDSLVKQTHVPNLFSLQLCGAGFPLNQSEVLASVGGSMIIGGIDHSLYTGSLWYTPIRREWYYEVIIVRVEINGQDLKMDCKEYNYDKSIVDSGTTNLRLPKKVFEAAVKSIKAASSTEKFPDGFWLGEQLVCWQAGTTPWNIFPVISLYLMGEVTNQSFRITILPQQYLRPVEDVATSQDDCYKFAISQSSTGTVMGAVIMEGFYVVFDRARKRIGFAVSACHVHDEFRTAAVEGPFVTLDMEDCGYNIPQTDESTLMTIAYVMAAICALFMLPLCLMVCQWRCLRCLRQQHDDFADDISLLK

The first data set relates to L02. As to the kind of experiment: Cytotoxicity against human L02 cells assessed as effect on cell viability at 40 uM after 24 hrs by MTT assay. Format: cell-based. The conditions noted are these: l02, 24 h. Summed up:
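L-02 cells grown in DMEM with 10% FBS at 37 °C and 5% CO2, seeded at 5 × 10^3 cells/well, then settled over 12 h. Compound in DMSO added at 40 μM final (DMSO below 0.4%) for 24 h. MTT (5 mg/mL stock) added for a further 4 h. Formazan dissolved in DMSO and absorbance read at 570 nm.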
Turning to `CC1C(=O)C2=CC(C)(C)C[C@]2(O)[C@@]2(C)C[C@@H](O)C12` (some centres not stated), the Activity entry is on record as “Non-Toxic”.

For the compound `CC1=C2CC[C@]2(C)[C@H]2C[C@@](C)(CO)C=C2C1=O`, the Activity result is listed as “Non-Toxic”.

`CC1C(=O)C2=CC(C)(C)C[C@]2(O)[C@@]2(C)CCC12` (some centres not stated): the Activity result is on record as “Non-Toxic”.

In the case of `CC1=C2[C@H](O)C[C@]2(C)[C@H]2C[C@](C)(CO)C=C2C1=O`, the Activity result is “Non-Toxic”.

Turning to `Cc1c(O)c2c(c(C)c1CCO)C(=O)C(C)(C)[C@@H]2O`, the Activity result is on record as “Non-Toxic”.

`CC1=C2[C@H](O)C[C@]2(C)[C@H]2CC(C)(C)C=C2C1=O`: the Activity entry is reported as “Non-Toxic”.

`CC1=C2CC[C@]2(C)[C@@H]2C(=CC(C)(C)[C@H]2O)C1=O`: the Activity result was “Non-Toxic”.

For `Cc1c(O)c2c(c(C)c1CCO)C(=O)C(C)(C)C2` [ONITIN], the Activity entry is “Non-Toxic”.

As to `CC(=O)OCCc1c(C)c(O)c2c(c1C)[C@@H](O)C(C)(C)C2`, the Activity result is reported as “Non-Toxic”.

As to `Cc1ccc2c3c1C(=O)OC[C@@]3(C)[C@H](O)C2(C)C`, the Activity result was “Non-Toxic”.

Regarding `CC1=C2OCC[C@]2(C)[C@H]2CC(C)(C)C=C2C1=O`, the Activity result is “Non-Toxic”.

Regarding `Cc1cc2c(c(C)c1CCO)CC(C)(C)C2`, the Activity entry is “Non-Toxic”.

Take `CC1=C2CC[C@]2(C)[C@]2(O)C(=CC(C)(C)[C@H]2O)C1=O`: the Activity entry is given as “Non-Toxic”.

Turning to `Cc1cc2c(c(C)c1CCO)C(=O)C(C)(C)C2` [PTEROSIN Z], the Activity entry is “Non-Toxic”.

On to `CC1=C2[C@H](O)C[C@]2(C)[C@H]2C[C@@](C)(CO)C=C2C1=O`, for which the Activity result was “Non-Toxic”.

On to `C[C@H]1C(=O)[C@]2(O)CC(C)(C)C[C@@H]2[C@@]2(C)CC[C@@]12O`, for which the Activity result is listed as “Non-Toxic”.

Another data set addresses Beta-secretase 1 (Homo sapiens) (UniProt P56817). As to the kind of experiment: Inhibition of BACE1 (unknown origin) at 0.5 uM using BACE1 substrate measured after 2 hrs by FRET assay relative to control.
Settings: not given
In the case of `C[C@@]1(c2cc(-c3cncnc3)c(F)cc2F)CCSC(N)=N1`, the inhibition (as a rule, the drop in the measured response relative to a control, in per cent) is 38.6%.
